According to publication PMC9889650 (Journal of Veterinary Internal Medicine, 2022):
Where two headings read alike, the source gives them in different places.

Assays:
[1] = system: canine osteosarcoma cell line OSCA40; test: Cell viability after 24h treatment, OSCA40 cell line; assay type: cell-based, dog; details: OSCA40, 24h
In short: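 OSCA40 canine osteosarcoma cells were kept in α-MEM with 10% FCS, 10 mM L-glutamine and penicillin/streptomycin at 37°C, 5% CO2, for at most four passages, and tested Mycoplasma-negative. As a control line they were given a BH3 mimetic at 2 nM–10 μM, with 0.001% DMSO as the negative control, for 24 h.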

[2] = system: primary canine T cell cancers (T cell lymphoma, TZL, T-CLL) neoplastic T lymphocytes; test: In vitro BH3 mimetics sensitivity cell kill assay, primary canine T cell cancers; assay type: cell-based; details: dog 26, multicentric large T cell lymphoma, neoplastic CD3+ nodal T cells, 24 h
[3] = system: MDCK immortalized canine kidney cells; test: Cell viability after 24h treatment, MDCK cell line; assay type: cell-based, dog
In short: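 MDCK canine kidney cells were kept in DMEM with 10% FCS and penicillin/streptomycin at 37°C, 5% CO2, for at most four passages, and tested Mycoplasma-negative. As a control line they were given a BH3 mimetic at 2 nM–10 μM, with 0.001% DMSO as the negative control, for 24 h.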

human DLBCL (hDLBCL) = details: single‐agent treatment; cited from earlier work
[4] = people, 400 mg daily dosing; cited from earlier work
Beagles = details: 2 to 20 mg/kg PO daily for up to 9 months; cited from earlier work
[5] = dogs, 20 mg/kg once a day; cited from earlier work
[6] = system: human B‐cell acute lymphoblastic leukemia cell line RS4;11; test: Cell viability after 24h treatment, RS4; assay type: cell-based; details: RS4;11 positive control
In short: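 RS4;11 human B-ALL cells had their identity genetically confirmed and were grown in RPMI with 10% FCS and penicillin/streptomycin at 37°C, 5% CO2, for at most four passages. They were run as a control with each experiment at 1 × 10^5 cells/well in single replicates, given a BH3 mimetic at 2 nM–10 μM or 0.001% DMSO for 24 h at 37°C.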

CC1(C)CCC(c2ccc(Cl)cc2)=C(CN2CCN(c3ccc(C(=O)NS(=O)(=O)c4ccc(N[C@H](CCN5CCOCC5)CSc5ccccc5)c(S(=O)(=O)C(F)(F)F)c4)cc3)CC2)C1 [NAV, navitoclax]
sensitivity in vitro [1]: resistance | EC50 [2]: 0.0208 µM | sensitivity in vitro [3]: resistance

CC1(C)CCC(CN2CCN(c3ccc(C(=O)NS(=O)(=O)c4ccc(NCC5CCOCC5)c([N+](=O)[O-])c4)c(Oc4cnc5[nH]ccc5c4)c3)CC2)=C(c2ccc(Cl)cc2)C1 [VEN, venetoclax]
sensitivity in vitro [1]: resistance | overall response rate (human DLBCL (hDLBCL)): 18% | area under the curve (AUC) [4]: 31800 ng·h/mL | Other clinical toxicities (Beagles): grade 2 weight loss associated with hyporexia, and leukotricia | average reduction in circulating lymphocytes (Beagles): 81% | hematological finding (Beagles): mild anemia | EC50 [2]: 0.0079 µM | area under the curve (AUC) [5]: 73600 ng·h/mL | sensitivity in vitro [3]: resistance | sensitivity in vitro [6]: sensitive
